Measles CPE = protection of cells from measles virus; Measles virus-infected cells, CPE protection, absorbance; protection (pct of control), % at 4 µM; 1.5% of 140,000 active; AID 841; in the data active means protection mostly above about 24%, no sharp cut-off; inactive means mostly below about 26%
ABCG2 inh = inhibitors of human ABCG2 transporter, ABCB1 counter-screen | IgMXP3 cells, JC-1 efflux, flow cytometry | Q9UNQ0 | 0.1% of 190,000 active | AID 1325 | inhibition, % at 6.6 µM;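 active means inhibition above 80%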
Target sequence (Q9UNQ0 whole entry, looked up): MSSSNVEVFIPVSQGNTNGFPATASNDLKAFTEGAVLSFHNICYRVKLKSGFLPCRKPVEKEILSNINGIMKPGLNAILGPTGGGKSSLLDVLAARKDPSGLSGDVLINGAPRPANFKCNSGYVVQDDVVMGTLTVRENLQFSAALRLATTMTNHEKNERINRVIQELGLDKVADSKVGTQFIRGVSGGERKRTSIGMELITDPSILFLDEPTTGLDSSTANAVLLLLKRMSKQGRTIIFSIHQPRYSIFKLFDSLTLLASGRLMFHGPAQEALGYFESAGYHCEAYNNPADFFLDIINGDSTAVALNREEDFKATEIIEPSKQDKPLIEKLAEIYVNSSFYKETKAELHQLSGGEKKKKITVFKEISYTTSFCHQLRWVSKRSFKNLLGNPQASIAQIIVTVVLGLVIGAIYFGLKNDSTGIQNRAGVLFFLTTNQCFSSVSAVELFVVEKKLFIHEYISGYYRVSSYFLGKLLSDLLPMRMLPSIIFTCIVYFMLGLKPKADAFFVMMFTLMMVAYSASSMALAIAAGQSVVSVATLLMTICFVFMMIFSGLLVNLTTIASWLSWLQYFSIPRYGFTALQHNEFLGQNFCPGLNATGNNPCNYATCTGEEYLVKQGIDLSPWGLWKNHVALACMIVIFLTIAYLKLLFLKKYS
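material = IgMXP3 (ABCG2) plus far-red-tagged CCRF-Adr (ABCB1) cells | amount = 3 million cells/mL, equal mix of both lines | also added = JC-1 transporter substrate | dosing = one concentration, 6.6 µM final | schedule = 10 min at 25 °C | measured by = flow cytometric JC-1 green MFI at 530 nm | read-out basis = percent efflux inhibition, scaled nicardipine 100% to DMSO 0%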
FLuc stim CS = affects firefly luciferase, flagging false hits in luciferase stimulation screens. 200,000 tested, under 10 active. AID 1027. activation factor at 10 µM. P08659. ATPlite luciferase biochemical, luminescence, 10 min; 0 = ATP-free wells, 1 = DMSO control;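 active means luciferase activation factor, scaled between plate controls, of at least 2 with compound at 10 µM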
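Assay system: Luciferase/luciferin detection reagent, cell-free biochemical luciferase assay / Also added: ATP substrate / Schedule: 10 min at ambient temperature / Measured by: luminescence measurement of luciferase light output / Benchmarks: low control with PBS replacing ATP, high control enzyme plus ATP without compound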
ABCB1 block = inhibitors of human ABCB1 transporter, ABCG2 counter-screen. 0.067% of 190,000 active. AID 1326. CCRF-Adr cells, JC-1 efflux, flow cytometry. P08183. inhibition, % at 6.6 µM; in the data active means inhibition above about 40%;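 further: higher value means more JC-1 retained so stronger ABCB1 efflux block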
Redox H2O2 prof = compounds producing H2O2 with reducing agent – biochemical, NIH compound library profiling, artefact control for MLSCN library redox annotation, primary screen; DTT-dependent redox cycling H2O2, phenol red/HRP absorbance; 100% = 100 µM peroxide control, 0% = buffer; activation, % at 10 µM; 0.03% of 200,000 active; AID 878;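 active means activation of at least 50% relative to the plate's high and low controls in the primary single-dose screen; inactive means activation below 50%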;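 further: compound incubated with DTT at 0.8 mM final as the reducing agent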
FLuc inhib CS = Photinus pyralis luciferase inhibition counter-screen. P08659. ATPLite firefly luciferase biochemical luminescence, 10 min. inhibition, % at 10 µM. 1.5% of 200,000 active. AID 1006;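 active means inhibition above about 50% when tested at 10 µM, limit read from the data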
Each line names hits and unclear results; the compound was inactive in the other large screens. Most compounds without a hit are left out; they make up all but 2.7% or so of the library.

CC1CCCC(n2c(=S)[nH]c3ccccc3c2=O)C1C (configuration not stated)	Measles CPE 32.3
COc1ccc(OC)c(C2C3=C(CC(C)(C)CC3=O)Nc3nnnn32)c1 (configuration not stated)	Measles CPE 31
Nc1ccc(-c2nc3cc(N)ccc3s2)cc1	FLuc inhib CS 88.7 (no result: Measles CPE)
O=c1c(Cl)c(N2CCOCC2)cnn1-c1nc2ccccc2[nH]1	FLuc inhib CS 70.6 (no result: Measles CPE)
O=C(CSc1ccccc1C(=O)O)NCc1ccc(Cl)cc1	Measles CPE 40.4
O=C(O)CC1SC(=Nc2ccccc2)N(c2ccccc2)C1=O (configuration not stated)	Measles CPE 51
S=C(NCCc1ccccc1)NCc1cccs1	none (no result: Redox H2O2 prof)
Nc1ccc(Sc2nc3ccccc3[nH]2)cc1	none (no result: Measles CPE)
Cn1/c(=N/N=C/c2ccccn2)sc2ccccc21	FLuc inhib CS 59 (no result: Measles CPE)
Cn1c(C(=O)Nc2ccc3c(c2)OCCO3)cc2sccc21	FLuc inhib CS 81
CCCc1nn(C)c2c1C(c1ccncc1)C(C#N)=C(N)O2 (configuration not stated)	Measles CPE 39.8
COc1ccc2nc(NCc3ccccc3)[nH]c2c1	none
O=C(Nc1ccccc1Cl)c1ccc(Cl)cc1Cl	none (no result: Measles CPE)
CCOc1ccc2nc(-c3ccccc3)[nH]c2c1	FLuc inhib CS 83.9
CCOc1ccc(OCC)c(NC(=O)Cn2c(C)nc3ccccc3c2=O)c1	none (no result: Measles CPE)
O=c1nc2ccccc2c(NS(=O)(=O)c2ccccc2)n1-c1ccccc1	none
C/C(=N\OCC(=O)NC12CC3CC(CC(C3)C1)C2)c1cc2ccccc2o1	Measles CPE 18.9
COc1cccc(-c2noc(-c3ccc4c(c3)OCO4)n2)c1	FLuc inhib CS 82 (no result: Measles CPE)
CCOC(=O)Cc1csc(/C(=N/O)C(N)=O)n1	Measles CPE 33
CCOC(=O)Cc1nn2c(=O)cc(C)nc2s1	Measles CPE 45.8
CSc1ccc(/C=C/C(=O)c2ccc(O)cc2)cc1	FLuc inhib CS 70
CCCNC(=O)c1ccccc1NC(=O)c1ccc(CSc2ccccc2)cc1	none
COc1cc(NC(=O)Cc2ccccc2)cc(OC)c1	Measles CPE 59
COc1ccccc1C(=O)Nc1ccc2c(c1)nc1n2CCSC1	FLuc inhib CS 78
CC/C(=N\NC(=O)c1csc(C)c1C)c1cccs1	FLuc inhib CS 81
O=C(NCc1ccco1)C1(c2ccccc2)CCCC1	none
Cc1ccc(-n2nc3ccc(N)cc3n2)cc1	FLuc inhib CS 75.5
O=C(COc1ccc(Cl)cc1)Nc1ccc(Cl)cn1	none
COc1ccc(C(=O)Nc2nc(-c3cccs3)cs2)cc1	none
C=CCNc1ncnc2c1cnn2-c1ccc(OC)cc1	FLuc inhib CS 59
Nc1nccc(-c2ccc(-n3cnc4ccccc43)cc2)n1	none (no result: Measles CPE)
c1ccc(CSc2ccc(-c3cccs3)nn2)cc1	Measles CPE 28, FLuc inhib CS 66
O=C(O)c1cc(N/N=C/C(Cl)=C/c2ccccc2)ccc1Cl	none (no result: Measles CPE)
CCOC(=O)NC1(C(F)(F)F)C(=O)N(Cc2ccccn2)C2=C1C(=O)CC(C)(C)C2 (configuration not stated)	none
NC(=O)c1ccccc1N/C=C/C(=O)c1ccc(F)cc1	FLuc inhib CS 90
C[C@H](NC(=O)c1ccccc1Cl)C(=O)OCC(=O)N1CC2(C)CC1CC(C)(C)C2 (some centres not stated)	none
O=C(CSc1ncccc1-c1nc2ccccc2[nH]1)NC1CC1	none
CCCNS(=O)(=O)c1cccc(C(=O)NC2CCCc3ccccc32)c1 (configuration not stated)	Measles CPE 41
Cc1ccc(-c2ccc(OCC(=O)N3CCOCC3)cc2)cc1	none
CC(=O)Oc1ccc2c(=O)c(-c3ccccc3)coc2c1	none (no result: Measles CPE)
CCc1ccc(NC(=S)N(CCCN2CCN(C)CC2)Cc2cccs2)cc1	Measles CPE 53
Cc1cccc2cc(CN(CC3CCCO3)C(=S)NCc3ccco3)c(=O)[nH]c12 (configuration not stated)	Measles CPE 31
Cc1cc(N2CCN(C(=O)c3ccco3)CC2)n2ncc(-c3ccccc3)c2n1	Measles CPE 39
CCCCC(=O)NC1=C(C(=O)OC)SCC1	none
Cc1cc(Cl)ccc1OCC(=O)NCc1ccncc1	Measles CPE 48
O=C(CSc1nnc(-c2cccnc2)o1)Oc1ccccc1	Measles CPE 43.9
O=C(O)c1cc(N/N=C/c2ccc3c(c2)OCO3)ccc1Cl	none (no result: Measles CPE)
CCOc1ccc(NC(=O)CSc2nnc(-c3ccncc3)n2CC2CCCO2)cc1 (configuration not stated)	none
COc1cc(S(=O)(=O)N2CCN(c3ccccc3)CC2)ccc1Cl	none
CCc1ccc(C2=NN(CCC(=O)NC(C)CCc3ccccc3)C(=O)CC2)cc1 (configuration not stated)	none (no result: Measles CPE)
O=C(CN(Cc1ccco1)C(=O)CNS(=O)(=O)c1ccccc1)NCc1ccccc1	none
Cc1ccc(C#N)c(SCc2nnc(-c3ccc(Cl)cc3)o2)n1	FLuc inhib CS 60
Cc1ccc(S(=O)(=O)Oc2ccc3c(c2)O/C(=C\c2cccnc2)C3=O)cc1	Measles CPE 33
CNC(=O)c1ccccc1-c1cn(C)c2ccccc2c1=O	none (no result: Measles CPE)
O=C(Cn1nnc(-c2ccccc2)n1)N/N=C/c1ccco1	none (no result: Measles CPE)
Cc1cc2cc(C)c(NCCNC(=O)c3cccs3)nc2cc1C	none (no result: Measles CPE)
O=C(O)C1CCCN1C(=O)Nc1ccc(Cl)cc1 (configuration not stated)	Measles CPE 26.1
COc1ccc(C2(C(=O)NCc3ccco3)CCCC2)cc1OC	Measles CPE 52.6
Cc1ccc(-c2nnc(N)o2)cc1	none
O=C(c1ccc(-c2ccc(Cl)cc2Cl)o1)N1CCOCC1	FLuc inhib CS 51 (no result: Measles CPE)
Cc1ccc(C)c(N2CCN(C(=O)CN(C)S(=O)(=O)c3cnc[nH]3)CC2)c1	none
Cc1cccc(/C(N)=N/OC(=O)c2ccco2)c1	FLuc inhib CS 56
O=C(OCC(F)(F)C(F)F)c1ccccc1C(=O)Oc1ccc(F)cc1F	none
Cc1cccc(N/C=C/C(=O)c2cccs2)c1C	FLuc inhib CS 92
O=C(NCc1ccc(F)cc1)C1CCCN(C(=O)Nc2ccccc2)C1 (configuration not stated)	none
COc1cc(C(=O)NCCc2ccc(S(=O)(=O)N3CCCC3)cc2)cc(OC)c1OC	none (no result: Measles CPE)
COc1ccc(-c2cn3cccnc3n2)cc1F	Measles CPE 29, FLuc inhib CS 57
CCN(CC)S(=O)(=O)c1ccc(C)c(NC(=O)CNCCN(C(C)C)C(C)C)c1	none (no result: Measles CPE)

From PubChem
